Assay outcomes as filed in PubChem BioAssay.
TAAR1 antag: human TAAR1 antagonism; Q96RJ0; inhibition, % at 3 µM; 1.5% of 360,000 active; CHO RD-HGA16 TAAR1, Fluo-8 calcium fluorescence, antagonist;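 active = inhibition above a per-plate cutoff, the mean inhibition of test compounds on that plate plus 3 SD, cut at about 49% in these data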;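 note: 0% = DMSO plus EC80 beta-PEA response and 100% = DMSO alone without agonist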
Target sequence (Q96RJ0 whole entry, looked up): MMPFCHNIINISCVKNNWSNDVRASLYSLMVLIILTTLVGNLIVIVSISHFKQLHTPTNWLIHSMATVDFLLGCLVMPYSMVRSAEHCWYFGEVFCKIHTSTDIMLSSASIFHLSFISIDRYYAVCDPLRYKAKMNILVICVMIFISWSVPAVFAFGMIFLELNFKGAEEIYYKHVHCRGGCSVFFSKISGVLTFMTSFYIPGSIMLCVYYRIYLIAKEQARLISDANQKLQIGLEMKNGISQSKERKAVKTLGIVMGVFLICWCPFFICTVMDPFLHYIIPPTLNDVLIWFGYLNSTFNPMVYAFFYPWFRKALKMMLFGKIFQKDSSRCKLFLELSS
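Test system – hTAAR1-expressing CHO RD-HGA16 cells, Gα16-coupled · Reagent – β-PEA at EC80 concentration, post-compound challenge · Compound dosing – 3 µM, single point · Timing – 140 s kinetic read after compound, 140 s after agonist · Detection – Fluo-8 intracellular calcium dye fluorescence, real-time kinetic reads · Control set – DMSO and EC80 PEA controls · Repeats – n of 1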
GPR7 antagonist: antagonists of human GPR7 (neuropeptides B/W receptor 1); inhibition, % at 4.4 µM; 1.1% of 290,000 active; GPR7-expressing cells, fluorescence antagonist assay; AID 1861; in the data active = inhibition above about 16%, passing the limit was not always enough;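 note: cells stimulated with the agonist NPW; 0% = agonist with vehicle and 100% = vehicle without agonist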
Target sequence (P48145 whole entry, looked up): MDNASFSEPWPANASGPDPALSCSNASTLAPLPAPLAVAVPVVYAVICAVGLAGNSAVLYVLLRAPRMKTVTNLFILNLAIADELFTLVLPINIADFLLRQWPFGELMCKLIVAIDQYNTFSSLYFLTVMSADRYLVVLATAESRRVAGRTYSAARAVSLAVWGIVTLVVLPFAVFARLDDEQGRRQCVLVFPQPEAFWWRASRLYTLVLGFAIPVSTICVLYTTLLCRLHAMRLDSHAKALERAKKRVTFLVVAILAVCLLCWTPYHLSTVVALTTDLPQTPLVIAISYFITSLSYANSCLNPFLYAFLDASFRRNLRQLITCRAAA
CHO parental Ca: counter-screen: ATP calcium response change in parental CHO cells | parental CHO-K1, ATP-induced calcium, Fluo-8 fluorescence | inhibition, % at 5.6 µM | 0.63% of 330,000 active | AID 463079;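 active = inhibition above that plate's mean sample inhibition plus 3 SD, cut at about 26% in these data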;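 note: 0% = ATP-challenged DMSO wells and 100% = DMSO wells without ATP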
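Assay system: untransfected parental CHO cell line. Also added: ATP agonist challenge. Dosing: one dose, 5.6 µM nominal. Measured by: Fluo-8 fluorescence. Read-out: % inhibition. Benchmarks: ATP wells versus no-ATP DMSO wells. Repeats: no replicates.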
OX1R antag-1: antagonists of human orexin 1 receptor; O43613; AID 434989; inhibition, % at 5 µM; CHO/OX1R cells, Fluo-8 calcium fluorescence, orexin A; 0.43% of 330,000 active;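 active = inhibition above its plate's threshold, mean inhibition of all tested compounds on the plate plus 3 SD, cut at about 37% in these data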;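 note: 0% = orexin A challenge wells and 100% = SB-334867-A antagonist wells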
TAAR1 ag: agonists of human TAAR1 | Q96RJ0 | CHO RD-HGA16 TAAR1, Fluo-8 calcium fluorescence; vehicle wells 0%, saturating PEA agonist 100% | activation, % at 3 µM | 0.99% of 360,000 active | AID 624467;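 active = activation above the mean activation of all test compounds in the run plus 3 SD, cut at about 38% in these data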
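Signal – calcium-sensitive Fluo-8 signal, excitation 470-495, emission 515-575 nm · System – RD-HGA16 (CHO) cells co-expressing Gα16 and hTAAR1 · Incubation – 17-24 h seeding, 75 min 37 °C dye, 30 min RT · Compound dosing – 3 µM single concentration · Repeats – no replicates (n 1)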
OX1R antag-2: antagonists of human orexin 1 receptor (OX1R); O43613; inhibition, % at 6.6 µM; 1.8% of 330,000 active; OX1R-expressing cells, FRET antagonist read-out; in the data active = inhibition mostly above about 38%, no sharp cut-off; inactive = mostly below about 40%;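 note: 0% = agonist challenge alone and 100% = reference antagonist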
TAAR1 ag confirm: confirmation of human TAAR1 agonists; shares compounds with TAAR1 ag; CHO RD-HGA16 TAAR1, Fluo-8 calcium fluorescence; scaled: DMSO 0%, maximal phenethylamine 100%; activation, % at 3 µM; 82% of 2,400 active; AID 651783;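 active = activation above a cutoff set at the run's mean compound activation plus 3 SD, cut at about 39% in these data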
Ga16 nonsel ag: nonselective agonist in parental cells, TAAR1 agonist counter-screen. activation, % at 3 µM. CHO-Ga16 parental, Fluo-8 calcium fluorescence; normalized to maximal ATP response, DMSO zero. shares compounds with TAAR1 ag. 50% of 2,400 active;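 active = activation above the run cutoff, the mean activation over all tested wells plus 3 SD, cut at about 12% in these data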;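 note: 0% = DMSO wells and 100% = maximal ATP response on the peak over basal ratio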
TAAR1 desens: human TAAR1 agonist that also desensitizes the receptor; shares compounds with TAAR1 ag; inhibition, % at 3 µM; CHO RD-HGA16 hTAAR1, Fluo-8 calcium, beta-PEA response inhibition; 46% of 2,400 active;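 active = inhibition above the run cutoff, the mean inhibition of all test compounds plus 3 SD, cut at about 49% in these data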;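 note: beta-PEA stimulus applied at its EC80; loss of beta-PEA calcium signal after compound pretreatment read as receptor desensitization; 0% = DMSO with beta-PEA at EC80 and 100% = DMSO alone without agonist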
Ga16 antag count: nonselective Ga16 antagonist in TAAR1 agonist counter-screen; CHO-Ga16 ATP-induced calcium, Fluo-8 fluorescence; AID 651952; 39% of 2,400 active; shares compounds with TAAR1 ag; inhibition, % at 3 µM;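 active = inhibition above the plate's mean compound inhibition plus 3 SD, computed per plate, cut at about 22% in these data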;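 note: 0% = EC80 ATP with DMSO and 100% = DMSO wells without ATP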
The depositor's hits bear a star. This is a sample that favours compounds with a hit; in the whole collection about 4.6% have one here.

What do the screens show for `O=c1oc2ccccc2c(NCCc2ccccc2)c1[N+](=O)[O-]`?
TAAR1 antag: 17.5; GPR7 antagonist: 12.4; CHO parental Ca: -6.3; OX1R antag-1: -15.0; TAAR1 ag: 63.4*; OX1R antag-2: 34.5; TAAR1 ag confirm: 70.5*; Ga16 nonsel ag: 9.5; TAAR1 desens: 12.9; Ga16 antag count: 6.4

Results for c1ccc2c(-c3ccc(OCCN4CCCCC4)cc3)c(-c3ccsc3)sc2c1 ?
TAAR1 antag: 43.8; CHO parental Ca: -3.1; OX1R antag-1: 10.0; TAAR1 ag: 47.1*; OX1R antag-2: 1.7; TAAR1 ag confirm: 49.1*; Ga16 nonsel ag: 25.3*; TAAR1 desens: 50.7*; Ga16 antag count: 42.6*

What do the screens show for `CCOc1ccc(NC(=O)N2CCC(c3ccc(C)cc3)C2)cc1` (centres undefined)?
TAAR1 antag: 38.1; GPR7 antagonist: -4.1; CHO parental Ca: -8.3; OX1R antag-1: -7.0; TAAR1 ag: 51.0*; OX1R antag-2: 12.6; TAAR1 ag confirm: 6.6; Ga16 nonsel ag: 3.5; TAAR1 desens: 11.2; Ga16 antag count: 10.2

What do the screens show for `CCOCCOc1cccc(C(=O)NC(c2ccccc2)c2ccccc2)c1`?
GPR7 antagonist: -3.5; CHO parental Ca: -6.3; OX1R antag-1: -22.0; OX1R antag-2: -4.7; Ga16 nonsel ag: 8.5; Ga16 antag count: 12.1

How did COC(=O)CC1(C(=O)OC)Oc2ccc(Br)cc2C(=O)N1c1ccc(Br)cc1Cl (centres undefined) do in these assays?
TAAR1 antag: 16.6; GPR7 antagonist: 0.3; CHO parental Ca: -9.8; OX1R antag-1: -16.4; TAAR1 ag: 5.1; OX1R antag-2: 20.0

What do the screens show for `COC(=O)c1cc(S(=O)(=O)N2CCN(c3ccccc3OC)CC2)cn1C`?
TAAR1 antag: -6.5; GPR7 antagonist: -6.6; CHO parental Ca: -22.1; OX1R antag-1: -29.4; TAAR1 ag: -1.0; OX1R antag-2: 8.0

What do the screens show for `O=C(NN1C(=O)C2C(c3ccccc3)C=CC(c3ccccc3)C2C1=O)c1ccncc1` (centres undefined)?
TAAR1 antag: 24.4; GPR7 antagonist: -2.7; CHO parental Ca: -4.2; OX1R antag-1: 9.3; TAAR1 ag: 46.6*; OX1R antag-2: 11.1; TAAR1 ag confirm: 18.1; Ga16 nonsel ag: 16.0*; TAAR1 desens: 17.3; Ga16 antag count: 8.8

What do the screens show for `CC(C)CC(=O)NC(=S)Nc1ccc(S(=O)(=O)NC(C)(C)C)cc1`?
TAAR1 antag: 13.3; GPR7 antagonist: -5.7; CHO parental Ca: -5.8; OX1R antag-1: 7.1; TAAR1 ag: 10.0; OX1R antag-2: 26.4

How did COc1ccccc1CCN1C(=S)NC(C)(C)CC1(C)O (centres undefined) do in these assays?
TAAR1 antag: 5.6; GPR7 antagonist: -4.0; CHO parental Ca: -21.4; OX1R antag-1: -28.2; TAAR1 ag: 51.4*; OX1R antag-2: 26.0; TAAR1 ag confirm: 74.2*; Ga16 nonsel ag: 0.4; TAAR1 desens: 42.7; Ga16 antag count: 9.1

How did COc1ccc(CCNC(=O)c2noc(C(C)C)c2[N+](=O)[O-])cc1OC do in these assays?
TAAR1 antag: 8.8; GPR7 antagonist: 2.4; CHO parental Ca: -5.3; OX1R antag-1: -11.8; TAAR1 ag: 0.2; OX1R antag-2: 1.6

How did OC(c1ccccc1)(C1CCCCC1)C(CN1CCOCC1)c1ccccc1 (centres undefined) do in these assays?
TAAR1 antag: 2.5; GPR7 antagonist: -47.5; CHO parental Ca: -42.7; OX1R antag-1: -58.1; TAAR1 ag: 51.6*; OX1R antag-2: 3.6; TAAR1 ag confirm: 59.1*; Ga16 nonsel ag: 33.4*; TAAR1 desens: 28.8; Ga16 antag count: 7.8

What do the screens show for `COc1ccc(NC(=O)Nc2ccc3c(c2)N(C)C(=O)CS3)cc1OC`?
TAAR1 antag: 16.7; GPR7 antagonist: -0.6; CHO parental Ca: 11.4; OX1R antag-1: -6.2; TAAR1 ag: 2.4; OX1R antag-2: 21.3

What do the screens show for `CC(Oc1ccc(C(=O)c2ccccc2)cc1)C(=O)N1CCOCC1` (centres undefined)?
TAAR1 antag: -33.4; CHO parental Ca: -13.6; OX1R antag-1: -10.5; TAAR1 ag: 6.3; OX1R antag-2: 13.9

How did Cc1ccc(-c2ccc(=O)n(Cc3ccc(F)cc3)n2)cc1 do in these assays?
TAAR1 antag: 4.7; GPR7 antagonist: 10.7; CHO parental Ca: 2.7; OX1R antag-1: -13.5; TAAR1 ag: -2.8; OX1R antag-2: 1.4

Results for c1ccc(CCNC2=NCCS2)cc1 ?
TAAR1 antag: 3.0; GPR7 antagonist: -4.8; CHO parental Ca: -3.2; OX1R antag-1: -17.2; TAAR1 ag: 49.5*; OX1R antag-2: 10.3; TAAR1 ag confirm: 74.8*; Ga16 nonsel ag: 0.9; TAAR1 desens: 27.6; Ga16 antag count: 8.4

What do the screens show for `CC(=O)c1c(C)[nH]c(C(=O)NCCc2cccc(C)c2)c1C`?
TAAR1 antag: -4.5; GPR7 antagonist: 5.6; CHO parental Ca: -10.6; OX1R antag-1: -17.4; TAAR1 ag: 51.7*; OX1R antag-2: 9.3; TAAR1 ag confirm: 26.5; Ga16 nonsel ag: 6.8; TAAR1 desens: 13.2; Ga16 antag count: 18.7

Results for O=C(NCC1(O)CCCCC1)C1CCC(=O)N(Cc2cccc(C(F)(F)F)c2)C1 (centres undefined) ?
TAAR1 antag: -11.9; GPR7 antagonist: -18.5; CHO parental Ca: 8.3; OX1R antag-1: 5.3; TAAR1 ag: 2.6; OX1R antag-2: 4.1

How did O=C(NC(=S)NNC(=O)[C@H]1C[C@@H]1c1ccccc1)c1cccc(F)c1 do in these assays?
TAAR1 antag: -5.0; GPR7 antagonist: -14.7; CHO parental Ca: -20.7; OX1R antag-1: -7.0; TAAR1 ag: 77.1*; OX1R antag-2: 12.0; TAAR1 ag confirm: 74.3*; Ga16 nonsel ag: 83.0*; TAAR1 desens: 33.5; Ga16 antag count: 29.8*

How did NNC(=O)c1ccc(COc2ccc3ccccc3c2)cc1 do in these assays?
TAAR1 antag: -12.2; GPR7 antagonist: -8.8; CHO parental Ca: -4.3; OX1R antag-1: -2.4; TAAR1 ag: 72.0*; OX1R antag-2: -10.8; TAAR1 ag confirm: 92.9*; Ga16 nonsel ag: 50.9*; TAAR1 desens: 48.8*; Ga16 antag count: 22.6*

Results for Cc1cc(CN2C(=O)c3ccccc3C2=O)on1 ?
TAAR1 antag: -3.5; GPR7 antagonist: -20.5; CHO parental Ca: -12.8; OX1R antag-1: -8.7; TAAR1 ag: 13.0; OX1R antag-2: 3.9
